Laboratory results taken from ChEMBL document CHEMBL1165965, “Synthesis and structure-activity relationships of 1,2,3,4-tetrahydropyrido[2,3-b]pyrazines as potent and selective inhibitors of the anaplastic lymphoma kinase” (Bioorg Med Chem, 2010).

What was measured:
[1] = biological target: Phosphatidylinositol 4,5-bisphosphate 3-kinase catalytic subunit gamma isoform (Homo sapiens) (UniProt P48736); assay: Inhibition of PIK3CG at 1 uM
[2] = biological target: RAC-gamma serine/threonine-protein kinase (Homo sapiens) (UniProt Q9Y243); assay: Inhibition of AKT3 at 1 uM
In short: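 Ambit KINOMEscan screen at a single concentration across a 250–400 kinase panel, recorded as percent inhibition. Selectivity was expressed as S(90), the fraction of kinases inhibited >90%.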

[3] = biological target: T1, NUAK family SNF1-like kinase 1 (Homo sapiens) (UniProt O60285); assay: Inhibition of ARK5 at 1 uM
T1 sequence (whole entry): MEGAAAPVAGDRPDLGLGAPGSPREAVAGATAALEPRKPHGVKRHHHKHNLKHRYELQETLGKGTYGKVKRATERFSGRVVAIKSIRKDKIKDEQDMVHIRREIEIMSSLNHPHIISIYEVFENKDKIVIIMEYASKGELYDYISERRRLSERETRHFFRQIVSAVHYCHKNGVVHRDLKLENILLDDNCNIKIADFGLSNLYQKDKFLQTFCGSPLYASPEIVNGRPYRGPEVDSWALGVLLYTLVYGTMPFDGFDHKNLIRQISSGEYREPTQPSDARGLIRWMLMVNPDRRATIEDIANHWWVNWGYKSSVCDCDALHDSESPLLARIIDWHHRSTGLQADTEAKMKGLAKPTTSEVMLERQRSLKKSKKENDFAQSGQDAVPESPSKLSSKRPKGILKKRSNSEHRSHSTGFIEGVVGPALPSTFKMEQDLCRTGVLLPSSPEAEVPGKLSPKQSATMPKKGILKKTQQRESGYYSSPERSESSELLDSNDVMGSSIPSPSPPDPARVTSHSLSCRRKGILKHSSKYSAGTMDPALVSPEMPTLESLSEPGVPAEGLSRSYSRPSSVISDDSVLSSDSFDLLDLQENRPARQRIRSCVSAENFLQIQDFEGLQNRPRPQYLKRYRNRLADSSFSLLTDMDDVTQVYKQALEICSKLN

[4] = test system: Epidermal growth factor receptor (Homo sapiens), P00533 [G719S]; assay: Inhibition of EGFR G719S mutant at 1 uM; format: protein assay
Epidermal growth factor receptor (Homo sapiens), P00533 [G719S], sequence (P00533 whole entry G719S): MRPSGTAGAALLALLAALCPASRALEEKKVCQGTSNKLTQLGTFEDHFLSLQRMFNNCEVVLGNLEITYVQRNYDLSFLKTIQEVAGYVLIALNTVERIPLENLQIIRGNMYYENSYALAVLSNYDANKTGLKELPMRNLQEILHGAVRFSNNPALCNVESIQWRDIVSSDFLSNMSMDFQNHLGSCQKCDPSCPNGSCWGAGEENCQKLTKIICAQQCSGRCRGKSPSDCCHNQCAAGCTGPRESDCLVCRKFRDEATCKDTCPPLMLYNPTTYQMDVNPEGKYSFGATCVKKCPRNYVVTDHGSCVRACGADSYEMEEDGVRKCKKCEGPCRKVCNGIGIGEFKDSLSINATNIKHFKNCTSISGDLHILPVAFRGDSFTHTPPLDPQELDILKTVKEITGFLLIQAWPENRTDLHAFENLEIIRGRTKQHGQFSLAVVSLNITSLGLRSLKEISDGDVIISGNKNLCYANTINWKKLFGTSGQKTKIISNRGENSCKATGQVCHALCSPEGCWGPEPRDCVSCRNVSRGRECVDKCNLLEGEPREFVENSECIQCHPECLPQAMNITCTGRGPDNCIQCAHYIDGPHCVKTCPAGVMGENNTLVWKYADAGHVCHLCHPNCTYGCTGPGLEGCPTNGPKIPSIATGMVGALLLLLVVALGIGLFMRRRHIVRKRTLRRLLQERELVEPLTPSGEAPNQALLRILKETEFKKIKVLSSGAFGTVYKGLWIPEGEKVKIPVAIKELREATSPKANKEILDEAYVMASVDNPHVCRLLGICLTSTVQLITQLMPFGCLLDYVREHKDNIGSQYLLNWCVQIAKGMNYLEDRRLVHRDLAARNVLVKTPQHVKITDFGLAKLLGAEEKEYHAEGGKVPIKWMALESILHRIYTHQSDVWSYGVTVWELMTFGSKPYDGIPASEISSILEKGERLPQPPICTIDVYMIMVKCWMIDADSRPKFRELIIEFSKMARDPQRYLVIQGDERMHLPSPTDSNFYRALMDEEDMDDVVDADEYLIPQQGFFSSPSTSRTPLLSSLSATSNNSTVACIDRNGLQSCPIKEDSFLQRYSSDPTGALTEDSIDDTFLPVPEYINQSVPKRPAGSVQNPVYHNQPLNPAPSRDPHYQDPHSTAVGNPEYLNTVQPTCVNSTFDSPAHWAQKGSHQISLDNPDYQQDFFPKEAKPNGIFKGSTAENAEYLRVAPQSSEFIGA
In short: (§1)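 Single-concentration screen using Ambit Bioscience KINOMEscan technology across a panel of 250–400 kinases. Per-kinase inhibition from this screen was summarized as S(90), the fraction of kinases inhibited by more than 90%.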

[5] = biological target: Casein kinase II subunit alpha' (Homo sapiens) (UniProt P19784); assay: Inhibition of CSNK2A2 at 1 uM; in short: as §1
Casein kinase II subunit alpha' (Homo sapiens), sequence (P19784 whole entry, looked up): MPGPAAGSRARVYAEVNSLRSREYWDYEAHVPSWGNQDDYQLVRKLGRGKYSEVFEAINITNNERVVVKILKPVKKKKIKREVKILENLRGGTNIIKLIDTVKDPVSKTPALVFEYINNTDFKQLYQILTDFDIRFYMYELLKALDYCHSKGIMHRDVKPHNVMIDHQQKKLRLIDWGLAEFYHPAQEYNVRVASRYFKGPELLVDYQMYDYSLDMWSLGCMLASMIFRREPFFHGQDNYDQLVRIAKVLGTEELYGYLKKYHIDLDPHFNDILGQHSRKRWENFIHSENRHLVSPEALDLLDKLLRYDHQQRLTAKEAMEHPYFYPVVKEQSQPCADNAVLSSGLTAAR

[6] = biological target: T2, Serine/threonine-protein kinase Nek1 (Homo sapiens) (UniProt Q96PY6); assay: Inhibition of NEK1 at 1 uM
T2 sequence (whole entry): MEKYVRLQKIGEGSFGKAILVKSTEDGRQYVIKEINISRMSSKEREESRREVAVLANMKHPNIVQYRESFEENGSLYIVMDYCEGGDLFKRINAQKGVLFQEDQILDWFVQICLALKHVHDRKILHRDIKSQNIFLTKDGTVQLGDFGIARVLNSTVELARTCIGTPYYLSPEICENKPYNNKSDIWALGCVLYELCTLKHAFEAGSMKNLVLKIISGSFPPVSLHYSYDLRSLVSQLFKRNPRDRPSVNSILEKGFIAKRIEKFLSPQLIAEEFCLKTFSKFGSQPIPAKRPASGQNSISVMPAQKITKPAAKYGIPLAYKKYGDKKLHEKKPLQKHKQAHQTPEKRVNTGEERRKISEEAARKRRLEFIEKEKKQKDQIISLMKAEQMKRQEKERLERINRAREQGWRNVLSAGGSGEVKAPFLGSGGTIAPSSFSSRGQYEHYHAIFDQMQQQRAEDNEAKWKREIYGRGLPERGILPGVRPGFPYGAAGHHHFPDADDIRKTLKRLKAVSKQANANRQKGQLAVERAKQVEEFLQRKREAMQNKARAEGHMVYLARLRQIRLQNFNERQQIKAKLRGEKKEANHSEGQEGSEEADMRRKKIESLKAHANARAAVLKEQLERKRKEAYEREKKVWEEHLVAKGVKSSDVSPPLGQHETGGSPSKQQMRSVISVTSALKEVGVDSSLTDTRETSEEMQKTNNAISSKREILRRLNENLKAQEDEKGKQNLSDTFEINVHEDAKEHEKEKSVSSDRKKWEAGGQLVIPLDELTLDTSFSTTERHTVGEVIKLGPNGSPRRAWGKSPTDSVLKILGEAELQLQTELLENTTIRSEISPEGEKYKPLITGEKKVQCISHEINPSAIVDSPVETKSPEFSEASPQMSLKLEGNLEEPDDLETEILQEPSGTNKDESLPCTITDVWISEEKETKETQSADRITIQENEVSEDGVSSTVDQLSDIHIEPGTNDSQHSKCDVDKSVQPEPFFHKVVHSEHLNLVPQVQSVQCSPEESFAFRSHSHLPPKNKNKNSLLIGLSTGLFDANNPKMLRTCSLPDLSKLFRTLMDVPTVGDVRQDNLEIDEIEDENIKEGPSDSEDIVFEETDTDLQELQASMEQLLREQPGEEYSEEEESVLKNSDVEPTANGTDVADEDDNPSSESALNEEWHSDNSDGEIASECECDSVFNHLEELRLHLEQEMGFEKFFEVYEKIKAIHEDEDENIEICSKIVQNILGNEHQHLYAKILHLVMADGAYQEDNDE

[7] = biological target: T3, Phosphatidylinositol 5-phosphate 4-kinase type-2 beta (Homo sapiens) (UniProt P78356); assay: Inhibition of PIP5K2B at 1 uM
T3 sequence (whole entry): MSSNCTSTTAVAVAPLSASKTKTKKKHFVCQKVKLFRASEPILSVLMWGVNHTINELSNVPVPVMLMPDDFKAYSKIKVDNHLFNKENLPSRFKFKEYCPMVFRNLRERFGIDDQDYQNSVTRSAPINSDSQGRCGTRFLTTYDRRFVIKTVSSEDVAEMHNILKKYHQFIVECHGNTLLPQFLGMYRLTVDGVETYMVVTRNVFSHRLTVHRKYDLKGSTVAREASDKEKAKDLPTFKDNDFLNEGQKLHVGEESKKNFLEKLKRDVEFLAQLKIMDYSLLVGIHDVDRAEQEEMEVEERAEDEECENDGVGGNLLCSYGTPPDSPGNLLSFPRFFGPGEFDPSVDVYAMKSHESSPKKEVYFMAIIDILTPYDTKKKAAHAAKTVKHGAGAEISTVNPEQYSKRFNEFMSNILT

[8] = biological target: Ribosomal protein S6 kinase alpha-1 (Homo sapiens) (UniProt Q15418); assay: Inhibition of RPS6KA1 N-terminal domain1 at 1 uM
Ribosomal protein S6 kinase alpha-1 (Homo sapiens), sequence (Q15418 whole entry, the tested form may be a part): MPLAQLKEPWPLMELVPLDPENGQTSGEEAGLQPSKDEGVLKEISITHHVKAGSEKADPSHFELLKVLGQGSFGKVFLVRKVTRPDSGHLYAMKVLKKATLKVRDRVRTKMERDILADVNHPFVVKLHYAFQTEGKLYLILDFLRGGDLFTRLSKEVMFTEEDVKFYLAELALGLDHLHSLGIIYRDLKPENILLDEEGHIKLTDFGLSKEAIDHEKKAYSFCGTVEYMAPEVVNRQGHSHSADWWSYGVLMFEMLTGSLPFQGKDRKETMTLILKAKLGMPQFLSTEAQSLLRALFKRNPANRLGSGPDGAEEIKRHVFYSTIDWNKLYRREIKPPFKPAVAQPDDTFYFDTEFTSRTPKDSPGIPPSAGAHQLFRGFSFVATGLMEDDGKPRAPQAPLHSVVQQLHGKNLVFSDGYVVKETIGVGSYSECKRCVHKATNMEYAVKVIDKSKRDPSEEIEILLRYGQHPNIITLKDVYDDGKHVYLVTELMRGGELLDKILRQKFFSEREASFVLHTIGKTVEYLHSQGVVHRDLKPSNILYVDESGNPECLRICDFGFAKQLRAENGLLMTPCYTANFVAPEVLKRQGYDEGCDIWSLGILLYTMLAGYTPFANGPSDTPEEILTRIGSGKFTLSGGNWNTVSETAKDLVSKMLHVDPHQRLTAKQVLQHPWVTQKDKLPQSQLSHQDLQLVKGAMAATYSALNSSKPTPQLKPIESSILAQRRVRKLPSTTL

[9] = biological target: Receptor-type tyrosine-protein kinase FLT3 (Homo sapiens) (UniProt P36888); assay: Inhibition of FLT3 at 1 uM
Receptor-type tyrosine-protein kinase FLT3 (Homo sapiens), sequence (P36888 whole entry): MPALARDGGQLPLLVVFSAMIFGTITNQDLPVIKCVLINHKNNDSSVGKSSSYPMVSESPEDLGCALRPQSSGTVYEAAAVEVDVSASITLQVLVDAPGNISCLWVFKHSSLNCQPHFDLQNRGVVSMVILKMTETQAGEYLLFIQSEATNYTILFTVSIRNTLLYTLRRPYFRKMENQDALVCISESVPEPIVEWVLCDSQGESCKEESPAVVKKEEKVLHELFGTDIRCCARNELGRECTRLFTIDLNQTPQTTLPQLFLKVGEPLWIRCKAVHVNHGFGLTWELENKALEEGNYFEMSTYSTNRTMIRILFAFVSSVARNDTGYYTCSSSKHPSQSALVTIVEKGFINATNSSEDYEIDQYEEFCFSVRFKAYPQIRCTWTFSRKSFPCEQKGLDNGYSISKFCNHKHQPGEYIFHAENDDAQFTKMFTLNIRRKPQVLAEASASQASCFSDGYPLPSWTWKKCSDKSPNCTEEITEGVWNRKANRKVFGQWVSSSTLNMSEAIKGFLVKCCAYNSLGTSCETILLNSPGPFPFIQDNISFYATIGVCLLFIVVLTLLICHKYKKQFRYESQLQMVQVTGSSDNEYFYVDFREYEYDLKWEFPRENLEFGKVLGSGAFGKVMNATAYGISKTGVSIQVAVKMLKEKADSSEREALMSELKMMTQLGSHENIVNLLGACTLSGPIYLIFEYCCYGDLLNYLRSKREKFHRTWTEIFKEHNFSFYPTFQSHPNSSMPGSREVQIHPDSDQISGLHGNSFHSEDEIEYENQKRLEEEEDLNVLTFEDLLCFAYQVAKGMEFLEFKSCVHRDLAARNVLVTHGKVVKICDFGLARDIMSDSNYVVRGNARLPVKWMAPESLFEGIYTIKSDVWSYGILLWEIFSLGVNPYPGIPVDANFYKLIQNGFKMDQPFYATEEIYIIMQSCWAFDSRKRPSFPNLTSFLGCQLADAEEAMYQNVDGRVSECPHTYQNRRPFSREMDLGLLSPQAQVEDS
In short: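 Single-concentration screen on the Ambit KINOMEscan platform, run against a panel of 250–400 kinases. Per-kinase inhibition was also summarized as S(90), the fraction of kinases inhibited by more than 90%.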

[10] = biological target: Serine/threonine-protein kinase PAK 1 (Homo sapiens) (UniProt Q13153); assay: Inhibition of PAK1 at 1 uM
Serine/threonine-protein kinase PAK 1 (Homo sapiens), sequence (Q13153 whole entry): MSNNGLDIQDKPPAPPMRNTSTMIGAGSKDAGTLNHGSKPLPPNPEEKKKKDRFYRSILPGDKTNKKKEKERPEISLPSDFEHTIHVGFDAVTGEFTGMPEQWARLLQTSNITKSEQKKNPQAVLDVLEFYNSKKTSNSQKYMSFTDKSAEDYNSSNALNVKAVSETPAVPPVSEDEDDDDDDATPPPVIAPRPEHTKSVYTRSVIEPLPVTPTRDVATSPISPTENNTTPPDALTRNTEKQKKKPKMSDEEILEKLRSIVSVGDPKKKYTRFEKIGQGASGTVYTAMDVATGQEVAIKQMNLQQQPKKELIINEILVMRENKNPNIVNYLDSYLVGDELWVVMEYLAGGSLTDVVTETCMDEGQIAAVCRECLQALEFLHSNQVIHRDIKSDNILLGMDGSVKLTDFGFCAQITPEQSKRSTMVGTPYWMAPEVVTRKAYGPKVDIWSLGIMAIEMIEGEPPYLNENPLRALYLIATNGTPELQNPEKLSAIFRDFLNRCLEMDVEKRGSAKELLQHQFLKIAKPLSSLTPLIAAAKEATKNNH

Phosphatidylinositol 4,5-bisphosphate 3-kinase catalytic subunit gamma isoform (Homo sapiens), sequence (P48736 whole entry, looked up, canonical isoform): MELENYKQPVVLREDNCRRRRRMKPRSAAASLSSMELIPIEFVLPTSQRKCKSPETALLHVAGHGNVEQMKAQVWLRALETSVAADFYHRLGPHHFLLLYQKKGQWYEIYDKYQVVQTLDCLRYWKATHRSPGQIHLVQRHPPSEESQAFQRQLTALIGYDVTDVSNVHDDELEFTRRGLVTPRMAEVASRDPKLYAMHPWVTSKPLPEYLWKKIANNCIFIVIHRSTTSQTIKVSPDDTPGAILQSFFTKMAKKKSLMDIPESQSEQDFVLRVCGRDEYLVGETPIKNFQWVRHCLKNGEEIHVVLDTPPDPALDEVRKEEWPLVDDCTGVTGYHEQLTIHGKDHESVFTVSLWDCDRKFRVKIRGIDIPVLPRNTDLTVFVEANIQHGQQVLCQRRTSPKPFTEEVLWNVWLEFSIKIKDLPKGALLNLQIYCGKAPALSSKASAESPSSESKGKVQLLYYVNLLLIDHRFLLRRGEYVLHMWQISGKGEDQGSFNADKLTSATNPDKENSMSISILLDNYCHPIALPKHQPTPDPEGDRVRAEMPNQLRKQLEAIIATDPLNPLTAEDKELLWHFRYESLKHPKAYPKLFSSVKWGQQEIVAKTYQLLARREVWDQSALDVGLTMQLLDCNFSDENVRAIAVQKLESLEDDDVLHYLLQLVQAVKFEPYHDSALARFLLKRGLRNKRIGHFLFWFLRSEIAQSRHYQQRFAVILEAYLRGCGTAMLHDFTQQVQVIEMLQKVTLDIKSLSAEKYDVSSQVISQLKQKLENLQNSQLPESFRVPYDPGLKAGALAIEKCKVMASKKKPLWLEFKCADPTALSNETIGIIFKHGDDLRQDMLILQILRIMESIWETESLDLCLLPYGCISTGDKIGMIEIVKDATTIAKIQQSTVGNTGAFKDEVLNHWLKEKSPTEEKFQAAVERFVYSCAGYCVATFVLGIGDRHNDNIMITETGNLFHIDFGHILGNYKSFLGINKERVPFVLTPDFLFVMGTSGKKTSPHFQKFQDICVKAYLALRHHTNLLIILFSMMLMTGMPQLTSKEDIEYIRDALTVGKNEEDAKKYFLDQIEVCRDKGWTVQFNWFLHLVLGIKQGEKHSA

Compound | inhibition [1] [%] | inhibition [2] [%] | inhibition [3] [%] | inhibition [4] [%] | inhibition [5] [%] | inhibition [6] [%] | inhibition [7] [%] | inhibition [8] [%] | inhibition [9] [%] | inhibition [10] [%]
CN1CCN(c2ccc(-c3cnc4c(c3)N(Cc3cc(F)ccc3F)CCN4)cn2)CC1 | < 50 | < 50 | 96 | < 50 | < 50 | < 50 | < 50 | < 50 | 64 | < 50
CN1CCN(c2ccc(-c3cnc4c(c3)N(Cc3cc(Cl)ccc3Cl)CCN4)cn2)CC1 | < 50 | < 50 | 94 | < 50 | < 50 | < 50 | < 50 | < 50 | 90 | < 50
COC1CCN(C(=O)c2ccc(-c3cnc4c(c3)N(Cc3cc(Cl)ccc3C(F)(F)F)CCN4)cc2)CC1 |  | < 50 |  | < 50 | < 50 | < 50 | < 50 | < 50 | 80.7 | < 50
CN1CCN(c2ccc(-c3cnc4c(c3)N(Cc3c(F)ccc(F)c3Cl)CCN4)cn2)CC1 | < 50 | < 50 | 92 | < 50 | < 50 | < 50 | < 50 | < 50 | < 50 | < 50
O=C(c1ccc(-c2cnc3c(c2)N(Cc2cc(Cl)ccc2C(F)(F)F)CCN3)cc1)N1CCC(N2CCCC2)CC1 |  | < 50 |  | < 50 | < 50 | < 50 | < 50 | < 50 | 99.3 | < 50

Second part, the compound after the results:

inhibition [1] [%] | inhibition [2] [%] | inhibition [3] [%] | inhibition [4] [%] | inhibition [5] [%] | inhibition [6] [%] | inhibition [7] [%] | inhibition [8] [%] | inhibition [9] [%] | inhibition [10] [%] | Compound
< 50 | < 50 | 90 | < 50 | < 50 | < 50 | < 50 | < 50 | 83 | < 50 | CC(=O)N1CCN(c2cc(-c3cnc4c(c3)N(Cc3cc(Cl)ccc3C(F)(F)F)CCN4)ccn2)CC1
 | < 50 |  | < 50 | < 50 |  | < 50 | < 50 | < 50 | < 50 | O=C(O)c1ccc(-c2cnc3c(c2)N(Cc2cc(Cl)ccc2C(F)(F)F)CCN3)cc1
 | < 50 |  | < 50 | < 50 |  | < 50 | < 50 | < 50 | < 50 | O=C(c1ccc(-c2cnc3c(c2)N(Cc2cc(Cl)ccc2C(F)(F)F)CCN3)cc1)N1CCCCC1
< 50 | < 50 | 92 | < 50 | < 50 | < 50 | < 50 | < 50 | 88 | < 50 | CN1CCN(c2ccc(-c3cnc4c(c3)N(Cc3cc(Cl)ccc3C(F)(F)F)CCN4)cn2)CC1
< 50 | < 50 | 88 | < 50 | < 50 | < 50 | < 50 | < 50 | 95 | < 50 | FC(F)(F)c1ccc(Cl)cc1CN1CCNc2ncc(-c3ccnc(N4CCNCC4)c3)cc21
